Laboratory results taken from paper PMC12804367 (ESMO Open, 2025).
Values joined by “and” are separate entries in the source; they are usually repeats but may differ in a detail not shown here. Equal entries are not always repeated. “Also recorded” adds a separate entry of the source.

Legend:
[1] = test system: patients with advanced solid tumors; conditions: all patients; cited from earlier work
[2] = test system: patients with advanced or metastatic solid tumors; test: Safety, tolerability and DLTs; assay type: in vivo, human; conditions: for Treatment-related AE: decreased appetite / Treatment-related AE: fatigue / Treatment-related AE: hyperglycemia / Treatment-related AE: pruritus / Treatment-related AE: rash: all patients (17)
How it was run: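 3 + 3 escalation starting at 16 mg/day once daily or 24 mg/day intermittent (4 days on/3 days off) in 21-day cycles. AEs graded by CTCAE v5.0. DLTs were selected lab abnormalities or AEs at least possibly drug-related during cycle 1, assessed in patients with a DLT or ≥80% of planned doses taken.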

[3] = all patients (N = 17), any grade
[4] = all patients (N = 17), grade ≥3
[5] = dose escalation intermittent 24 mg (n = 4)
[6] = dose escalation intermittent 28 mg (n = 3)
[7] = dose escalation intermittent total (n = 7), any grade
[8] = dose escalation intermittent total (n = 7), grade ≥3
[9] = dose escalation o.d. 16 mg (n = 3)
[10] = dose escalation o.d. 20 mg (n = 6)

C[C@]1(O)C[C@@](N)(c2ccc(-c3nc4n(c3-c3ccccc3)COc3ccncc3-4)cc2)C1 [TAS-117]
Tolerability of 24-mg o.d. dose level [1]: intolerable skin toxicities | DLTs ([2]; 16 mg o.d.): no DLTs | Time to resolution of DLT ([2]; 20 mg o.d., grade 3 neutropenic infection, dose not modified): ≤ 6 days | DLT event ([2]; 20 mg o.d., one patient): grade 3 neutropenic infection | DLT event ([2]; 28 mg intermittent dosing, two patients): grade 3 oral mucositis; also recorded: grade 3 stomatitis | Time to resolution of DLT (stomatitis) ([2]; 28 mg intermittent, TAS-117 paused, per patient): ≤ 6 days and ≤ 7 days | Grade ≥3 TRAEs ([2]; 16-mg o.d. dose cohort): 33.3% | TRAEs ([2]; 16-mg o.d. dose cohort): 66.7% | TRAEs reported ([2]; 16-mg o.d. dose level): rash (grade 3) and hyperglycemia (grade 2) | Grade ≥3 TRAEs ([2]; 20-mg o.d. dose cohort): 66.7% | TRAEs ([2]; 20-mg o.d. dose cohort): 100% | Patients with treatment discontinued due to a TRAE ([2]; 20-mg o.d. dose group): 50.0% | Patients with grade ≥3 TRAEs ([2]; 20-mg o.d. dose level, out of six): four | Any-grade TRAEs ([2]; 24-mg intermittent dose group): 50.0% | Grade ≥3 TRAEs ([2]; 24-mg intermittent dose group): 25.0% | Any-grade TRAEs ([2]; 28-mg intermittent dose group): 100.0% | Grade ≥3 TRAEs ([2]; 28-mg intermittent dose group): 66.7% | Patients with any TRAE ([2]; DRC 16 mg o.d. (n = 1)): 0 n (%) | Treatment-related AE: decreased appetite ([2]; all grade): 17.6% | Treatment-related AE: fatigue ([2]; all grade): 35.3% | Treatment-related AE: hyperglycemia ([2]; all grade): 29.4% | Treatment-related AE: pruritus ([2]; all grade): 29.4% | Treatment-related AE: rash ([2]; all grade): 58.8% | Treatment-related AE: decreased appetite ([2]; grade ≥3): 0% | Treatment-related AE: fatigue ([2]; grade ≥3): 1% | Treatment-related AE: hyperglycemia ([2]; grade ≥3): 1% | Treatment-related AE: pruritus ([2]; grade ≥3): 0% | Treatment-related AE: rash ([2]; grade ≥3): 17.6% | Patients with any TRAE [2, 3]: 13 (76.5) n (%) | TRAE: Decreased appetite [2, 3]: 3 (17.6) n (%) | TRAE: Diarrhea [2, 3]: 3 (17.6) n (%) | TRAE: Fatigue [2, 3]: 6 (35.3) n (%) | TRAE: Hyperglycemia [2, 3]: 5 (29.4) n (%) | TRAE: Nausea [2, 3]: 2 (11.8) n (%) | TRAE: Pruritus [2, 3]: 5 (29.4) n (%) | TRAE: Rash [2, 3]: 10 (58.8) n (%) | TRAE: Rash maculopapular [2, 3]: 2 (11.8) n (%) | TRAE: Stomatitis [2, 3]: 3 (17.6) n (%) | Patients with any TRAE [2, 4]: 8 (47.1) n (%) | TRAE: Fatigue [2, 4]: 1 (5.9) n (%) | TRAE: Hyperglycemia [2, 4]: 1 (5.9) n (%) | TRAE: Rash [2, 4]: 3 (17.6) n (%) | TRAE: Rash maculopapular [2, 4]: 2 (11.8) n (%) | TRAE: Stomatitis [2, 4]: 2 (11.8) n (%) | Tolerability ([2]; at the RP2D, 16 mg o.d.): tolerable, with a manageable safety profile; also recorded: tolerable, with a manageable AE profile | Patients with any TRAE [2, 5]: 2 (50.0) n (%) | TRAE: Fatigue [2, 5]: 2 (50.0) n (%) | TRAE: Hyperglycemia [2, 5]: 1 (25.0) n (%) | TRAE: Pruritus [2, 5]: 2 (50.0) n (%) | TRAE: Rash [2, 5]: 2 (50.0) n (%) | Patients with any TRAE [2, 6]: 3 (100) n (%) | TRAE: Decreased appetite [2, 6]: 2 (66.7) n (%) | TRAE: Fatigue [2, 6]: 2 (66.7) n (%) | TRAE: Hyperglycemia [2, 6]: 2 (66.7) n (%) | TRAE: Pruritus [2, 6]: 2 (66.7) n (%) | TRAE: Rash [2, 6]: 2 (66.7) n (%) | TRAE: Rash maculopapular [2, 6]: 1 (33.3) n (%) | TRAE: Stomatitis [2, 6]: 3 (100) n (%) | Patients with any TRAE [2, 7]: 5 (71.4) n (%) | TRAE: Decreased appetite [2, 7]: 2 (28.6) n (%) | TRAE: Diarrhea [2, 7]: 1 (14.3) n (%) | TRAE: Fatigue [2, 7]: 4 (57.1) n (%) | TRAE: Hyperglycemia [2, 7]: 3 (42.9) n (%) | TRAE: Nausea [2, 7]: 1 (14.3) n (%) | TRAE: Pruritus [2, 7]: 4 (57.1) n (%) | TRAE: Rash [2, 7]: 4 (57.1) n (%) | TRAE: Rash maculopapular [2, 7]: 1 (14.3) n (%) | TRAE: Stomatitis [2, 7]: 3 (42.9) n (%) | Patients with any TRAE [2, 8]: 3 (42.9) n (%) | TRAE: Hyperglycemia [2, 8]: 1 (14.3) n (%) | TRAE: Rash [2, 8]: 1 (14.3) n (%) | TRAE: Rash maculopapular [2, 8]: 1 (14.3) n (%) | TRAE: Stomatitis [2, 8]: 2 (28.6) n (%) | Patients with any TRAE [2, 9]: 2 (66.7) n (%) | TRAE: Hyperglycemia [2, 9]: 1 (33.3) n (%) | TRAE: Rash [2, 9]: 2 (66.7) n (%) | Patients with any TRAE [2, 10]: 6 (100) n (%) | TRAE: Decreased appetite [2, 10]: 1 (16.7) n (%) | TRAE: Diarrhea [2, 10]: 2 (33.3) n (%)
